Laboratory results from ChEMBL document CHEMBL1152548, “Structural and biological evaluation of some loloatin C analogues” (Bioorg Med Chem, 2009).
Values after ≈ are worked out from the molar mass of the structure shown.

What was measured:
Enterococcus faecalis = assay: Antibacterial activity against Enterococcus faecalis ATCC 29212 after 24 to 96 hrs by twofold serial dilution method; type: functional
Method in brief: (§1)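 Strains kept at -70 °C, grown at 30 °C on blood agar and suspended in physiological saline to OD 0.1 at 595 nm. The suspension was diluted 10× and 2 µL added to 100 µL nutrient broth with yeast extract. Peptides came from an ethanol stock (4 g/L), were diluted in water and twofold diluted in broth (64 to 1 mg/L). Plates were incubated at 30 °C for 24–96 h. MIC was the lowest concentration inhibiting growth.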

Escherichia coli = assay: Antibacterial activity against Escherichia coli ATCC 25922 after 24 to 96 hrs by twofold serial dilution method; type: functional; method in brief: as §1
Staphylococcus aureus = assay: Antibacterial activity against Staphylococcus aureus ATCC 29213 after 24 to 96 hrs by twofold serial dilution method; type: functional; method in brief: as §1
[1] = tested on: erythrocyte (Homo sapiens); assay: Cytotoxicity against human erythrocytes assessed as induction of hemolysis at 10 uL after 4 hrs
Pseudomonas aeruginosa = assay: Antibacterial activity against Pseudomonas aeruginosa ATCC 27853 after 24 to 96 hrs by twofold serial dilution method; type: functional; method in brief: as §1
[2] = tested on: Staphylococcus epidermidis; assay: Antibacterial activity against Staphylococcus epidermidis ATCC 12228 after 24 to 96 hrs by twofold serial dilution method; type: functional; method in brief: as §1
Bacillus cereus = assay: Antibacterial activity against Bacillus cereus ATCC 11778 after 24 to 96 hrs by twofold serial dilution method; type: functional; method in brief: as §1
[3] = Solubility in 30% DMSO; type: physicochemical

| MIC (Enterococcus faecalis) [µg/mL] | MIC (Escherichia coli) [µg/mL] | MIC (Staphylococcus aureus) [µg/mL] | MIC (Pseudomonas aeruginosa) [µg/mL] | MIC [2] [µg/mL] | MIC (Bacillus cereus) [µg/mL] | solubility [3] | Structure (SMILES) | Activity [1] |
| --- | --- | --- | --- | --- | --- | --- | --- | --- |
| > 64 | > 64 | > 64 | > 64 | > 64 | > 64 |  | CC(C)C[C@@H]1NC(=O)[C@H](CCCN)NC(=O)[C@H](C(C)C)NC(=O)[C@H](Cc2c[nH]c3ccccc23)NC(=O)[C@H](CC(=O)O)NC(=O)[C@@H]2O[C@H](CNC(=O)[C@H](Cc3c[nH]c4ccccc34)NC(=O)[C@@H]3CCCN3C(=O)[C@@H](Cc3ccc(O)cc3)NC1=O)[C@@H](OCc1ccccc1)[C@@H]2O | Non-toxic |
| > 64 | > 64 | > 64 | > 64 | 32 (≈ 24.9 µM) | 64 (≈ 49.9 µM) | Insoluble | CC(C)C[C@@H]1NC(=O)[C@H](CCCN)NC(=O)[C@H](C(C)C)NC(=O)[C@@H]2O[C@H](CNC(=O)[C@H](CC(N)=O)NC(=O)[C@H](Cc3ccccc3)NC(=O)[C@H](Cc3c[nH]c4ccccc34)NC(=O)[C@@H]3CCCN3C(=O)[C@@H](Cc3ccc(O)cc3)NC1=O)[C@@H](OCc1ccccc1)[C@@H]2O | Toxic |
| 8 (≈ 5.99 µM) | > 64 | 8 (≈ 5.99 µM) | > 64 | 8 (≈ 5.99 µM) | 8 (≈ 5.99 µM) |  | CC(C)C[C@@H]1NC(=O)[C@H](CCCN)NC(=O)[C@H](C(C)C)NC(=O)[C@H](Cc2c[nH]c3ccccc23)NC(=O)[C@H](CC(=O)O)NC(=O)[C@H](CC(N)=O)NC(=O)[C@@H](Cc2ccccc2)NC(=O)[C@H](Cc2c[nH]c3ccccc23)NC(=O)[C@@H]2CCCN2C(=O)[C@@H](Cc2ccc(O)cc2)NC1=O [LOLOATIN C] | Toxic |
| > 64 | > 64 | > 64 | > 64 | > 64 | > 64 | Insoluble | CC(C)C[C@@H]1NC(=O)[C@H](CCCN)NC(=O)[C@H](C(C)C)NC(=O)[C@H](Cc2c[nH]c3ccccc23)NC(=O)[C@H](CC(=O)O)NC(=O)[C@H](CC(N)=O)NC(=O)[C@@H](Cc2ccccc2)NC(=O)[C@H](Cc2c[nH]c3ccccc23)NC(=O)[C@@H]2O[C@H](CNC1=O)[C@@H](OCc1ccccc1)[C@@H]2O | Non-toxic |

Further lines, the compound ahead of its results:

| Structure (SMILES) | MIC (Enterococcus faecalis) [µg/mL] | MIC (Escherichia coli) [µg/mL] | MIC (Staphylococcus aureus) [µg/mL] | MIC (Pseudomonas aeruginosa) [µg/mL] | MIC [2] [µg/mL] | MIC (Bacillus cereus) [µg/mL] | solubility [3] | Activity [1] |
| --- | --- | --- | --- | --- | --- | --- | --- | --- |
| CC(C)C[C@@H]1NC(=O)[C@H](CCCN)NC(=O)[C@H](C(C)C)NC(=O)[C@H](Cc2c[nH]c3ccccc23)NC(=O)[C@@H](CC(=O)O)NC(=O)[C@H](CC(N)=O)NC(=O)[C@H](Cc2ccccc2)NC(=O)[C@H](Cc2c[nH]c3ccccc23)NC(=O)[C@@H]2CCCN2C(=O)[C@@H](Cc2ccc(O)cc2)NC1=O | > 64 | > 64 | > 64 | > 64 | > 64 | > 64 |  |  |
| CC(C)C[C@@H]1NC(=O)[C@H](CCCN)NC(=O)[C@H](C(C)C)NC(=O)[C@H](Cc2c[nH]c3ccccc23)NC(=O)[C@H](CC(=O)O)NC(=O)[C@H](CC(N)=O)NC(=O)[C@H](Cc2ccccc2)NC(=O)[C@H](Cc2c[nH]c3ccccc23)NC(=O)[C@@H]2CCCN2C(=O)[C@@H](Cc2ccc(O)cc2)NC1=O | > 64 | > 64 | 64 (≈ 47.9 µM) | > 64 | 32 (≈ 24 µM) | 32 (≈ 24 µM) | Insoluble | Toxic |
| CC(C)C[C@@H]1NC(=O)[C@H](CCCN)NC(=O)[C@H](C(C)C)NC(=O)[C@@H]2O[C@H](CNC(=O)[C@H](CC(N)=O)NC(=O)[C@@H](Cc3ccccc3)NC(=O)[C@H](Cc3c[nH]c4ccccc34)NC(=O)[C@@H]3CCCN3C(=O)[C@@H](Cc3ccc(O)cc3)NC1=O)[C@@H](OCc1ccccc1)[C@@H]2O | > 64 | > 64 | > 64 | > 64 | > 64 | > 64 | Insoluble | Non-toxic |
